Reference: the RNAGym collection of RNA variant scans (doi:10.1126/science.aae0568)
Variants at the floor of the assay were thinned out.

B1: tRNA (parent)
chain: GUUCCGUUGGCGUAAUGGUAACGCGUCUCCCUCCUAAGGAGAAGACUGCGGGUUCGAGUCCCGUACGGAACG

Variants of: B1
Experiment: yeast fitness relative to wild type (ratio to wild type); higher = fitter; tRNA-Arg(CCU), competitive growth, 37 C, YPD
How it was run: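 For this measurement, the tRNA-Arg(CCU) gene was varied by chemical synthesis at a 3% per-site mutation rate across 69 sites, and each variant was placed at the native genomic locus in Saccharomyces cerevisiae. The pooled strains went through a 24-hour competition in YPD at 37°C in six parallel replicates, with amplicons from start and end populations read by 100-nucleotide paired-end sequencing. Darwinian fitness relative to wild type followed from the change in each genotype's frequency. Genotypes needed ≥ 100 starting reads, and estimates < 0.5 were set to 0.5.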

Compared with GUUCCGUUGGCGCAAUGGUAACGCGUCUCCCUCCUAAGGAGAAGACUGCGGAUUCGAGUCCCGUACGGUACG [U13C G52A A69U], GUUCCGAUGGGGUAAUGGUAACGCGUCUCCCUCCUAAGGUGCAGACUGCGGGUUCGAGUCCCGUACGGAACG [U7A C11G A40U A42C] is lower in yeast fitness: 0.689 for the first, at most 0.5 for the second.

Going from GUUCGGUUGGCGUAAUGGUUACGCGUCUCCCUCCUAGGGAGAAGACUGCGGGUUCGAGUCCCGAACGGAACG [C5G A20U A37G U64A] to GUUCCGUUGGUGUAAUGGUAACGCCUCUCCCUCCUUAGGAGAAGACUGCGGGUUCGAGUCCCGUACGGAACG [C11U G25C A36U], the yeast fitness falls from 0.577 to 0.547.

Compared with GUUCCGUUGGCGUAAUGGUAACGCGUCUCCCUCCUAAGGAGAAGACUGCGGGUUCGAGUCCCGUACGGGCCG [A69G A70C], GUUCCGUUGGCGUAAUGGUAACGUGUCUCCCUCCUAAGGAGAAGACUGGGGGUUCGAGUCCCGUUCGGAACG [C24U C49G A65U] is lower in yeast fitness: 0.896 for the first, at most 0.5 for the second.

First: GUACCGUUGGCGUAAUGGUAGCGCGUCUCCCUCCUAAGGAGAAGUCUGCGGGUUCGAGUCCCGUACCGAACG [U3A A21G A45U G67C]
Second: GUUCCGUUGGCGUAAUGGUAACGCGUUUCCCUCCUAAGGAGAAGACUGCGGGUUAGAGUCCCGUACGGUACG [C27U C55A A69U]
The yeast fitness of the first is lower: at most 0.5 for the first, 0.549 for the second.

GUUCCGUUGGAGUAAUGGUAACGCGUCUCCCUCCUAAGGGGAUGACUGCGGGUUCGAGGCCCGUACGGAACG [C11A A40G A43U U59G] and GUUCCGUUGGCGUCAUGAUAACGCGUCUCCCUCCUAAGGAGGAGAAUGCGGGUUCGAGUCCCGUACGGAACG [A14C G18A A42G C46A] cannot be ordered by yeast fitness: at most 0.5 for the first, at most 0.5 for the second.

Going from GUUCGGUUGGCGUAGUGGUAACGCGUGACCCACCUAAGGAGAAGGUUGCGGGUUCCAGUCUCGUACGGAACG [C5G A15G C27G U28A U32A A45G C46U G56C C61U] to GUUCCGUUGGCGUAAUGGUAACGCGUCUCCCUCCUAAGGAGAGGACUGUGGGUUCGAGUACAGUACGGAACG [A43G C49U C60A C62A], the yeast fitness falls from 0.736 to at most 0.5.

Going from GUGCCGUUGGUGUAAUGGUAUCGCGUCUCCCUCCUAAGGAGAACACUGCGGGUUCGUGUCCCGUACGGAACG [U3G C11U A21U G44C A57U] to GUUCCGUUGGCGUAAUGGUAACGUGUCUCCCUUAUAAGGAGAAGACUGCGGGUUCGAGUCCCGUACGGAACG [C24U C33U C34A], the yeast fitness rises from at most 0.5 to 0.555.

Going from GUUCCGUUGGCGUAAUGGUAACGCGUCUCCCUCCCAAGGAGAAGGCUGCGGGUUCGAGUCCAGUACGGAACG [U35C A45G C62A] to GUUCCGUUGGCGUAAUGGUAACGCGUCUCUCUCCUAAGGAGACGACUGCGGGUUCGAGUCCCGUACGGAACG [C30U A43C], the yeast fitness rises from at most 0.5 to 1.04.

Compared with GUUCCGUUCGCGUAAUGGUAACGCGUCUCCCUCCUAACGAGAAGACUCCGGGUUCGAGUCCCGUACGGAACG [G9C G38C G48C], GUUACGUCGACGUAAUGGUAACGCGUCUCCCUCCUAAGGAGCAGACUGCGGGUUCGAGUCCCGUACGGAACG [C4A U8C G10A A42C] is lower in yeast fitness: 0.582 for the first, at most 0.5 for the second.

First: GUUCCGUUGGCGUAAUGGUUACGCGUCUCCCUCCUAAGGAGUAGACUGCGGGUUCGAGUCUCGUAUGGAACG [A20U A42U C61U C66U]
Second: GUUCCGUUGGCGUAAUGGUAACGCGUCUCCCUCCUCAGGAGAAGACUGCGGGUUCGAGUCCCGCACGGAACG [A36C U64C]
The yeast fitness of the first is lower: at most 0.5 for the first, 0.824 for the second.

GUUCCGUUAGCGUAAUGGUAACGAGUCUCCCUCCUCGGGAGAAGACUGAGGGUUCGAGUCCCGUACGGAACG [G9A C24A A36C A37G C49A] and GUUCCGUUGGCGUAAUGGUAACGUGCCCCCCUCCUAAGGAGAAGACUGCGGCUUCGAGUGCCGUACGGAACG [C24U U26C U28C G52C C60G] cannot be ordered by yeast fitness: at most 0.5 for the first, at most 0.5 for the second.

Going from GUUCGGUUGGCGUAAUGGUAACGCGUUUCCCUCCUAAGGACAAGACUGCGGGUUCGAGUCCCGUACGGAACG [C5G C27U G41C] to GUUCCGUUGGCGUAAUGGUCACGCGUCUCCCUCCUAAGGAGAAGACUACGGGUUCGAGUCCCGUACGGAACG [A20C G48A], the yeast fitness rises from at most 0.5 to 0.908.

First: GUUCCGUUGGCGUAAUGGUAACGCGUCUUCCUCCUAAGGAGAGGACUGCGGGUUCGAGUCCCGUAUGGAACG [C29U A43G C66U]
Second: GUUCCGUUGGUGUAAUGGUAAGGCGUCUGCCUCCUAAGGAAAAGACUGCGGGUUCGAGUCCCGUACGGAACG [C11U C22G C29G G41A]
The yeast fitness of the first is higher: 0.598 for the first, at most 0.5 for the second.

GUGCUGUUGGCGUAAUGGUAACGCGUCUCUCUCCUAAGGUGAAGACUGUGGGUUCGAGUCCCGUACGGAACG [U3G C5U C30U A40U C49U] and GUUCCGUUGGCGUAAUGGUUACGGGUCUCCCUCCUAAGGAGAAGACUGCGGGUUCGAGUCCCAUUCGGAACG [A20U C24G G63A A65U] cannot be ordered by yeast fitness: at most 0.5 for the first, at most 0.5 for the second.

Going from GUUCCGUUGGCGUAAUGGUAACGCGUCUCCCUCCUGAGGAGAAGACUGCGGGUUCGAGUCCCGUACGGACCG [A36G A70C] to GUUCCGUUGGCGUAAUGGUAACGCGUCUCCCUCCUAAGGAGAAGACUGCGAGUUGGAGUCCCGUACGGAACG [G51A C55G], the yeast fitness falls from 1.02 to 0.648.

First: GUUCCGUUGGCGUAAUGGUAACGCGUCUCCCUCCUAAGGAGUAGACUGCGGGUUCGAGUCCCAUACGCAACG [A42U G63A G68C]
Second: GUUCCGUUGGCGUAAUGGUAACGCGUCUCCCUCCUAAGGAGAACACUGCGGGUUCGAGUCCCGUACGGGACG [G44C A69G]
The yeast fitness of the first is lower: 0.544 for the first, 1.04 for the second.

GUUCCGUUGACGUAAUGGUAACCCGUCUCCCUCCUAAGGAGAAGGCUGCGGGUUCGAGUCCCGUUCGGAACG [G10A G23C A45G A65U] and GUUCCGUUGGCAUAAUGGUAACGCGUUUCCCUCCUACGGAGAAGGCUGCGGGUUCGAGUCCCGUACGGAACG [G12A C27U A37C A45G] cannot be ordered by yeast fitness: at most 0.5 for the first, at most 0.5 for the second.

GUUCCGUUGGAGUAAUGGUAACGCGUCUCCCUCCUAAGGAGAUGACUGCGGGUUCGAGUCCGGUACGGAUCG [C11A A43U C62G A70U] and GUUCCGUUAGCGUAACGGUGACGCGUCUCCCUCCUAAGGAGGAGACUGCGGGUUCGAGUCCCGUACGGAACG [G9A U16C A20G A42G] cannot be ordered by yeast fitness: at most 0.5 for the first, at most 0.5 for the second.

GUUCCGUCGGCGUCAUGGUAACGCGUGUCCCUCCUAAGGAGAAGAGUGCGGGUUCGAGUCCCGUGCGGAACG [U8C A14C C27G C46G A65G] and GUUCCGUUGGCGUAAUGGUAUCGCGUCUAUCUCCUAAGGAGAAGACUGCGGGUUCGAGUCCGGAACGGAACG [A21U C29A C30U C62G U64A] cannot be ordered by yeast fitness: at most 0.5 for the first, at most 0.5 for the second.
